# Laboratory results from publication PMC12484386 (Journal of Clinical Pharmacology, 2025).
# Tests used:
# [1] = cited from earlier work
# [2] = single oral 5 mg radiolabeled fruquintinib, healthy volunteers; cited from earlier work
# [3] = cited from earlier work; remark: listed apart in the source
# Renal impairment study = type: in vivo, human
# How it was run: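 Renal function by Cockcroft-Gault. Parent and M11 plasma predose to 240 h by LC-MS/MS (1.00-750 ng/mL); unbound fraction by equilibrium dialysis at 4 h. Ln-parameters by one-way ANOVA; GMR with 90% CI.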
# AAG = test: Separate in vitro equilibrium dialysis study, binding to AAG; type: in vitro ADME; settings: AAG (alpha-1-acid glycoprotein)
# [4] = cited from earlier work; remark: listed apart in the source
# Hepatic impairment study = type: in vivo, human
# How it was run: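 Open-label single oral dose after ≥10 h overnight fast, held to 2 h postdose: Child-Pugh B (n=8) 2 mg; matched normal hepatic function (n=8) 5 mg. Parent and M11 plasma sampled predose to 240 h by validated LC-MS/MS (1.00-750 ng/mL). Data dose-normalized to 5 mg. Ln-transformed parameters by one-way ANOVA, cohort fixed; GMR and 90% CI back-transformed; unbound parameters analysed likewise.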
# [5] = Safety and tolerability, renal impairment study; type: in vivo, human
# HSA = HSA (Homo sapiens, UniProt P02768); test: Separate in vitro equilibrium dialysis study, binding to HSA; type: in vitro ADME; settings: HSA (human serum albumin)
# Sequence of HSA (P02768 25-609): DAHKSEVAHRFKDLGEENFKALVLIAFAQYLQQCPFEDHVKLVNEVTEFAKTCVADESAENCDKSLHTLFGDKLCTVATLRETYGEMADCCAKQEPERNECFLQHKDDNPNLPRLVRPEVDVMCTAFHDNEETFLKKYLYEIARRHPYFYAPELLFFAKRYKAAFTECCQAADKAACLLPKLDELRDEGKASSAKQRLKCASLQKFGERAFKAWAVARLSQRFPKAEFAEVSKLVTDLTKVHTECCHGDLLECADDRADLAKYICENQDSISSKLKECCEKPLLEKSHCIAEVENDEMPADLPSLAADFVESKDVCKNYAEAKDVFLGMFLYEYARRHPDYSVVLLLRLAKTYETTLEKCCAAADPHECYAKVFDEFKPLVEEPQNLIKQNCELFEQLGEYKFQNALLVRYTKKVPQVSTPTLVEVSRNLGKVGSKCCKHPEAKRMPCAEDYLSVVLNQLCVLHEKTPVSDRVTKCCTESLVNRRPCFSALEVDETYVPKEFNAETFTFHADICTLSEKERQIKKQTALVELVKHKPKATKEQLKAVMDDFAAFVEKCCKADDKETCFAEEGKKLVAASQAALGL
# [6] = Plasma protein binding in human plasma at 1-10 µM; type: in vitro ADME
# plasma protein = settings: cited from earlier work
# [7] = Safety and tolerability, hepatic impairment study; type: in vivo, human
# [8] = moderate renal impairment vs normal renal function
# [9] = severe renal impairment compared with normal renal function
# [10] = severe renal impairment vs normal renal function
# [11] = moderate hepatic impairment vs normal hepatic function
structure (smiles),measurement,setting,value
CNC(=O)c1c(C)oc2cc(Oc3ncnc4cc(OC)c(OC)cc34)ccc12 [fruquintinib],inter-individual variability in apparent oral clearance,[1],26%
same,impact of mild to moderate renal impairment and mild hepatic impairment on PK,[1]; population PK analysis,no clinically meaningful impact
same,dose recovered in feces,[2],30%
same,dose recovered in urine,[2],approximately 60%
same,dose recovered unchanged in feces,[2],5%
same,dose recovered unchanged in urine,[2],0.5%
same,change in fruquintinib exposure,"[3]; co-administration with itraconazole, a strong CYP3A inhibitor",did not result in clinically meaningful change
same,reduction of fruquintinib exposure,"[3]; concurrent use of rifampin, a strong metabolic enzyme inducer",approximately 65%
same,"CL/F, mean (SD)","Renal impairment study; moderate renal impairment (CrCl 30-59 mL/min), N = 8, single oral 5 mg",14.2 mL/min
same,"difference across Cmax, AUC0-t, and AUC0-inf",Renal impairment study; moderate renal impairment compared with normal renal function,less than 8%
same,LS GMR DN AUC0-inf [90% CI],Renal impairment study; [8],1.07
same,LS GMR DN AUC0-t [90% CI],Renal impairment study; [8],1.06
same,LS GMR DN Cmax [90% CI],Renal impairment study; [8],0.95
same,"CL/F, mean (SD)","Renal impairment study; normal renal function, N = 8, single oral 5 mg",15.0 mL/min
same,"CL/F, mean (SD)","Renal impairment study; severe renal impairment (CrCl 15-29 mL/min), N = 8, single oral 2 mg",15.0 mL/min
same,difference in AUCs,Renal impairment study; [9],less than 3%
same,dose-normalized Cmax lower,Renal impairment study; [9],approximately 11%
same,LS GMR DN AUC0-inf [90% CI],Renal impairment study; [10],1.01
same,LS GMR DN AUC0-t [90% CI],Renal impairment study; [10],0.97
same,LS GMR DN Cmax [90% CI],Renal impairment study; [10],0.89
same,fraction unbound at 0.1 µM,AAG,0.356
same,fraction unbound at 1 µM,AAG,0.358
same,fraction unbound at 10 µM,AAG,0.413
same,elimination half-life (t1/2),[4],approximately 42 h
same,weight-normalized apparent clearance,[4],approximately 0.17 mL/min/kg
same,time to steady-state concentrations,[4]; consecutive QD dosing,14 days
same,median time to maximum plasma concentration (Tmax),"[4]; oral administration, patients with cancer",approximately 2 h
same,accumulation at steady-state,"[4]; relative to a single dose, QD dosing",approximately 4 fold
same,"CL/F, mean (SD)","Hepatic impairment study; moderate hepatic impairment (Child-Pugh B), N = 8, single oral 2 mg",17.4 mL/min
same,difference in dose-normalized Cmax,Hepatic impairment study; moderate hepatic impairment compared with normal hepatic function,less than 5%
same,AUCs lower,"Hepatic impairment study; moderate hepatic impairment compared with normal hepatic function, dose normalized",approximately 10%
same,LS GMR DN AUC0-inf [90% CI],Hepatic impairment study; [11],0.91
same,LS GMR DN AUC0-t [90% CI],Hepatic impairment study; [11],0.89
same,LS GMR DN Cmax [90% CI],Hepatic impairment study; [11],1.04
same,"CL/F, mean (SD)","Hepatic impairment study; normal hepatic function, N = 8, single oral 5 mg",15.3 mL/min
same,participants with TEAEs,[5]; 3 of the 24 participants,12.5%
same,participants with headache,"[5]; moderate renal impairment, one of eight, grade 1, nonserious, not related",12.5%
same,participants with hypoglycemia,"[5]; moderate renal impairment, one of eight, grade 3, nonserious, not related",12.5%
same,participants with eye pruritis and periorbital edema,"[5]; normal renal function, one of eight, grade 1, nonserious, not related",12.5%
same,fraction unbound at 0.1 µM,HSA,0.0565
same,fraction unbound at 1 µM,HSA,0.0635
same,fraction unbound at 10 µM,HSA,0.0627
same,fraction unbound at 1 µM,[6],0.046
same,fraction unbound at 3 µM,[6],0.047
same,fraction unbound at 10 µM,[6],0.047
same,protein binding in human plasma,plasma protein,approximately 95%
same,participants with treatment emergent adverse events (TEAEs),"[7]; 4 of the 16 participants, all TEAEs in moderate hepatic impairment",25.0%
same,tolerability,"[7]; both studies, single dose 2 or 5 mg",generally well tolerated
same,participants with treatment-related TEAEs,"[7]; hepatic impairment study, three of 16 participants",18.8%
same,participants with dizziness,"[7]; moderate hepatic impairment, one of 8, grade 1, nonserious, related",12.5%
same,participants with urinary tract infection,"[7]; moderate hepatic impairment, one of 8, grade 2, nonserious, not related",12.5%
